Measured values from the EternaBench riboswitch data.

Tested on: MS2 coat protein
Assay: apparent Kd, MS2 coat protein; higher = weaker binding; RNA-MaP array; FMN 200 µM where present
Outline: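 On Illumina sequencing-chip clusters, designs were transcribed by stalled E. coli RNA polymerase and titrated with SNAP-549-labelled MS2 coat protein (0.7 or 1.5 nM, doubling to 3 µM), without and then with constant ligand, in 100 mM Tris-HCl pH 7.5, 80 mM KCl, 4 mM MgCl2, BSA, DTT, yeast tRNA and Tween-20. Apparent Kd is the median of filtered per-cluster curve fits to green signal normalised to red-channel RNA signal and control-cluster median Fmax.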

[1] = designed as: OFF switch for flavin mononucleotide, no ligand
[2] = ligand present: flavin mononucleotide, designed as: OFF switch for flavin mononucleotide
[3] = designed as: ON switch for flavin mononucleotide, no ligand
[4] = ligand present: flavin mononucleotide, designed as: ON switch for flavin mononucleotide

| Sequence | apparent Kd [1] | apparent Kd [2] | apparent Kd [3] | apparent Kd [4] |
| --- | --- | --- | --- | --- |
| CCAUCGAGUGUGAGGAUAUGCUGUUCCUUGGAGCAGCAGAAGGCACAUGAGGAUCACCCAUGUGGAUACGGUGG | 34.3 nM | 251 nM |  |  |
| GUACUACAUGAGGAUCACCCAUGUACAAAGGUACGAGGAUAUGCAUGUACGAAAGUAUAUGCAGAAGGCGUAGUAC |  |  | 25.8 nM | 21.7 nM |
| GGGUCGUCAGGAUAUACAUGAGGAUCACCCAUGUGACCACACUUACCUAUCGCUCGCUGUAGAAGGGAUGAUGA | 30.3 nM | 27.1 nM |  |  |
| GGUCGUCACAUUUACAUGAGGAUCACCCAUGUCGAAAGACAUGAGGAUAUGCAUCCUAAUUGGAUGCAGAAGGCAUGGACGACC |  |  | 445 nM | 249 nM |
| UGUCGGAGCAGAGGAUAUACAUGAGGAUCACCCAUGUAAAUGGAAGAAGCCUGGAAACAGGCAAUGUAGAAGGCUGCUCCGACA | 132 nM | 970 nM |  |  |
| ACCGUGUCAGGAUAUCCUGCUGUGCGGACUCUGUCUUCACGGGAGAAGGGACAUGAGGAUCACCCAUGUUUGAG | 20.2 nM | 25.4 nM |  |  |
| AUGGACGCAGGAUAUACAUGAGGAUCACCCAUGUGAGGUAGGUAAGUAGGAAGUGAAGGUAGAAGGGCGAGAGA | 67.2 nM | 95.3 nM |  |  |
| AAAAGUUGAGGAUAUACAAAAUGAUUGCGAAAUCAAUUAAAACAUGAGGAUCACCCAUGUAGAAGGCGAUAAAA | 31.1 nM | 25.9 nM |  |  |
| UGUCGGAGCAGAGGAUAUUACAUGAGGAUCACCCAUGUAUGAACCAAUAGCUGGAAACAGCAAUGUAAGAAGGCAGCUCCGACA | 5.11 nM | 8.82 nM |  |  |
| AUAAAUAAGCAAGGAUAUUGUUUAAAUAAAUAACAAGAAGGUGCAGUUAAUUUCUCAAAACAUGAGGAUCACCCAUGUAUUUAA |  |  | 42.4 nM | 21.8 nM |
| CGGGCGCGAGUAGGAUAUGUAUAUUUGCCGGGUCCGUGAUCACAUGAGGAUCACCCAUGUGGUAAGCAGAAGGAUUCGGUCCGA | 6.04 nM | 7.8 nM |  |  |
| GACAAUCUAUCUGAGGAUAUCAUGAAAAAAACAUGAGGAUCACCCAUGUGCAGGAAAACUGCAUAUGAGAAGGCAGAUAGAUUGC |  |  | 678 nM | 27.4 nM |
| AGCAUGUAAGGAUAUGCAAGUGGUAUGGAUCGUACCAGAAAGCAGAAGGUACAUGAGGAUCACCCAUGUGCUCC | 29.2 nM | 67.5 nM |  |  |
| GCCUAAAGUGAGGAUAUCUAGCGCGUAAAGGCAGGAGAAGGUGCAACAUGAGGAUCACCCAUGUAGGCUGUCUA | 19.5 nM | 20 nM |  |  |
| AUGGACGUCGUAGGAUAUGUAGGAUUCUCGUACAUGAGGAUCACCCAUGUUGACGUCGAGGACGGACAGAAGGGCGGUGUCUAU |  |  | 64.6 nM | 9.38 nM |
| GUAGCACAAACAAAUGUAACAUGAGGAUCACCCAUGUGUUAUGAGGAUAUGGAUGUGAAGUUAAUCCAGAAGGCAUUAUGCUAA |  |  | 17.2 nM | 15.1 nM |
| AUUAUGUAAGGAUAUCUUACAUGUGACUUCGGUCACUGUCAAGAGAAGGUACAUGAGGAUCACCCAUGUAUGAC | 14 nM | 16.3 nM |  |  |
| CCAGCUCGUGUUAGGAUAUCCAAGCUGCGGCUGGUGGAGAAGGGACAUGAGGAUCACCCAUGUAAUAAAGAAAA | 26.4 nM | 31.9 nM |  |  |
| AAAUAAACUACCAAGAUAUCCUCACAUGAGGAUCACCCAUGUCAGGAUAUUUGUCCUAAAAGGACAGAGAAGGGACGUGGUAGA | 6.24 nM | 14.8 nM |  |  |
| GUAAUUAUAUAGGAUAUCGAACUUAUUAUUUAACGAGAAGGAUGAACAUGAGGAUCACCCAUGUGGUAUCAUGG | 156 nM | 190 nM |  |  |
| CAGGUAGACUGAGGAUAUACACAAAACAGCUAGUCUAUCUAGCUGCUCACAUGAGGAUCACCCAUGUAGAAGGCAGUCUGCCUG | 18.4 nM | 37.8 nM |  |  |
| CCUGCCAGGACAGGAUAUCUGAGCUGGGACAUGUCUUUUAAGGACAUGAGGAUCACCCAUGUUCAAGAGAAGGGUCAAGGGCGU | 401 nM | 210 nM |  |  |
| UUAUUUAGGUAGGAUAUCGAUACUAAUUAUUAUCGAGAAGGGUCUACAUGAGGAUCACCCAUGUUAGCAUGUUU | 28 nM | 27.7 nM |  |  |
| CUUUCCAGGUAGAAGGGAUUACUACAUGAGGAUCACCCAUGUCGAUUGAUCAGGAUAUGCCUGUCACGACGCGUGAUGCUAGAG |  |  | 322 nM | 66.3 nM |
| AAGCUCGUGUGAGGAUAUGCCGCCGUUUCGGCUGCAGAAGGUGCUACGUUACAUGAGGAUCACCCAUGUCUCUGUUGUUUCGUC |  |  | 29.9 nM | 24.8 nM |
| AAUUCACAUGAGGAUCACCCAUGUCAGGAUAUGGUUUCACGUUUUUCUUUUCUUGAUUCCAGAAGGGACAGCUA | 65.6 nM | 82 nM |  |  |
| CUCAGCUCGUCAGGAUAUACGUCACUGCUUCGGCAGUGUGGUAAGAUCACAUGAGGAUCACCCAUGUAGAAGGGACGAGCUGAG | 11.5 nM | 245 nM |  |  |
| AAGACACAUGAGGAUCACCCAUGUCAAGAGAGACGAGGAUAUCUGAAUUAAUUAAAUUAAGGAGAAGGCGUGAAAA |  |  | 78.9 nM | 30.9 nM |
